Two compounds from ChEMBL document CHEMBL5360543, “Designed multiple ligands for the treatment of type 2 diabetes mellitus and its complications: Discovery of (5-arylidene-4-oxo-2-thioxothiazolidin-3-yl)alkanoic acids active as novel dual-targeted PTP1B/AKR1B1 inhibitors” (Eur J Med Chem, 2023) can be followed below.

The target of series [1] is T1, Aldo-keto reductase family 1 member B1 (Homo sapiens, UniProt P15121). The series can be described thus: Inhibition of human recombinant AKR1B1 expressed in Escherichia coli BL21(DE3)pLysS using L-idose as substrate by NADPH oxidation based absorbance analysis.
Series [2] has as its target T2, Tyrosine-protein phosphatase non-receptor type 1 (Homo sapiens, UniProt P18031).
T2 sequence (P18031 whole entry): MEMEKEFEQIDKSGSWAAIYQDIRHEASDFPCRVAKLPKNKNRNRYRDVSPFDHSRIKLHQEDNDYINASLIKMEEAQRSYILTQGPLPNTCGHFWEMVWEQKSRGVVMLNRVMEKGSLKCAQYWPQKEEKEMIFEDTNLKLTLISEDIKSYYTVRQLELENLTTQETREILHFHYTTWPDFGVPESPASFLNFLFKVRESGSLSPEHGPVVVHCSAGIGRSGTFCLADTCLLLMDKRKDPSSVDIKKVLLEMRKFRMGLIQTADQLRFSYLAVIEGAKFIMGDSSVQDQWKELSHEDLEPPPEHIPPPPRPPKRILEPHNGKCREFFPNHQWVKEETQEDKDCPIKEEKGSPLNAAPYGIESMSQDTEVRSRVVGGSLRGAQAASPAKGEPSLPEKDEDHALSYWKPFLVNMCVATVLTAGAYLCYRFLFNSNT
The series can be described thus: Non-competitive inhibition of N-terminal polyHis-tagged human PTP1B1 (1 to 303 residues) expressed in Escherichia coli BL21(DE3)pLysS assessed as apparent dissociation constant for EI complex using pNPP as substrate by Lineweaver-Burk plot analysis. The procedure, abridged:
(§1)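 PTP1B initial pNPP hydrolysis rates measured at seven pNPP concentrations (0.5–25 mM) and at least three inhibitor concentrations, in triplicate. Data fitted to Michaelis–Menten; KM and Vmax dependence on inhibitor analysed by Lineweaver–Burk plots.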

Series [3] concerns the target T2, Tyrosine-protein phosphatase non-receptor type 1. The series can be described thus: Non-competitive inhibition of N-terminal polyHis-tagged human PTP1B1 (1 to 303 residues) expressed in Escherichia coli BL21(DE3)pLysS assessed as apparent dissociation constant for ESI complex using pNPP as substrate by Lineweaver-Burk plot analysis. The method in brief:
as §1

Series [4] concerns the target T1, Aldo-keto reductase family 1 member B1. The series can be described thus: Ratio of Ki for human recombinant AKR1B1 expressed in Escherichia coli BL21(DE3)pLysS assessed as apparent dissociation constant for EI complex to Ki for human recombinant AKR1B1 expressed in Escherichia coli BL21(DE3)pLysS assessed as apparent dissociation constant for ESI complex. The method in brief: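 AKR1B1 rates measured at varied L-idose concentrations with and without several inhibitor concentrations, then Lineweaver–Burk analysis. […] Tight binders fitted with the Morrison equation, KM for L-idose taken as 3.8 mM. At least three independent experiments.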

In series [5] the test system is C2C12. The series can be described thus: Cytotoxicity against mouse C2C12 cells assessed as reduction in cell viability at 20 uM incubated for 24 hrs by MTT assay. Type of series: toxicity, cell-based. Particulars: c2c12, 24 h. The procedure, abridged:
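C2C12 myoblasts were differentiated for 96 h in DMEM with 2% horse serum, then held 24 h in complete medium with 20 µM compound, DMSO vehicle as control. MTT 0.5 mg/mL was added, cells lysed in DMSO, absorbance read, and values normalized to vehicle. Quadruplicate, mean ± SD (n = 4).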
For orientation: Formazan colour is commonly taken as a measure of viable cells.

Series [6] has as its system C2C12. The series can be described thus: Insulin-mimetic activity in mouse C2C12 cells assessed as stimulation of 2-NBDG uptake at 20 uM pretreated with compound for 15 mins followed by 2-NBDG addition and measured after 3 hrs by flow cytometry. Format: functional, cell-based. As to conditions: time 195.0 min. The method in brief:
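C2C12 cells serum-starved 24 h, then 15 min with 10 nM insulin, 20 µM compound, or both. Washed, then 3 h in starvation medium containing 40 µM 2-NBDG. Trypsinized, washed, and fluorescence measured by flow cytometry. Quadruplicate; mean fluorescence ± SD.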
Background: Flow cytometry measures light scatter and fluorescence of single cells or particles in a stream.

The next series relates to HLE. The series can be described thus: Cytotoxicity against human HLE cells assessed as reduction in cell viability at 2 uM incubated for 24 to 48 hrs by MTT assay. Type of series: toxicity, cell-based. Particulars: time 24-48 hrs. The procedure, abridged: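 HLE lens epithelial B3 cells in MEM with 20% FBS at 37 °C, exposed 24 and 48 h to compound in 0.05% DMSO. Then 1 h in MTT 0.5 mg/mL in phosphate buffer pH 7.4, formazan dissolved in 0.04 N HCl/isopropanol, absorbance 563 nm. Mean ± SEM of eleven independent measurements; Student's t test versus untreated cells.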

In series [7] the target is T1, Aldo-keto reductase family 1 member B1. The series can be described thus: Inhibition of AKR1B1 in human HLE cells assessed as inhibition of glucose-induced sorbitol accumulation at 2 uM incubated for 24 hrs in presence of glucose. Type of series: cell-based. The method in brief: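 HLE cells held 24 h in 75 mM D-glucose with or without 2 µM compound; 10 µM sorbinil as reference. Lysates from freeze/thaw and 10,000 × g spin were treated with perchloric acid and neutralized with KOH. Sorbitol assayed and expressed as nmol/mg protein (Bradford). Mean ± SEM of six measurements; one-way ANOVA with Tukey.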

The next series is filed under the species Homo sapiens. The series can be described thus: Selectivity index, ratio of IC50 for inhibition of N-terminal polyHis-tagged human recombinant TC-PTPb (1 to 415 residues) expressed in Escherichia coli BL21(DE3)pLysS to IC50 for inhibition of N-terminal polyHis-tagged human PTP1B1 (1 to 303 residues) expressed in Escherichia coli BL21(DE3)pLysS.
The target in series [8] is T2, Tyrosine-protein phosphatase non-receptor type 1. The series can be described thus: Mixed non-competitive inhibition of N-terminal polyHis-tagged human PTP1B1 (1 to 303 residues) expressed in Escherichia coli BL21(DE3)pLysS assessed as apparent dissociation constant for EI complex using pNPP as substrate by Lineweaver-Burk plot analysis. The procedure, abridged: as §1

Series [9] has the same target. The series can be described thus: Mixed non-competitive inhibition of N-terminal polyHis-tagged human PTP1B1 (1 to 303 residues) expressed in Escherichia coli BL21(DE3)pLysS assessed as apparent dissociation constant for ESI complex using pNPP as substrate by Lineweaver-Burk plot analysis. The method in brief:
as §1

The source made the active and inactive calls. The rule behind the calls is not given here.

What is called IC50 is the concentration needed to halve the response being measured. On to `O=C(O)CN1C(=O)/C(=C/c2cccc(OCCCCc3ccccc3)c2)SC1=S`, for which, in series [1], the IC50 was determined as 0.06 µM. Also, the Ki stood at 4.6 µM in series [2] and 4.3 µM in [3]. Further, in series [4], the Ratio Ki stood at 2. For the same compound, the Activity entry in the series on C2C12 [5] and with HLE was “Non-Toxic” throughout. Also, in the series on C2C12 [6], the outcome was Active. Moreover, the inhibition entry in series [7] is “Active”.
For the compound `O=C(O)CCN1C(=O)/C(=C/c2cccc(OCCCCc3ccccc3)c2)SC1=S`, the IC50 in series [1] is 2.1 µM. Also, the Ratio IC50 in the series listed under Homo sapiens turned out to be 8. Moreover, the Ki came to 0.9 µM in series [8] and 6.6 µM in series [9]. Moreover, in series [4], the Ratio Ki stood at 2. Further, the Activity entry with C2C12 [5] is on record as “Non-Toxic”. In addition, the outcome with C2C12 [6] was Active.
